ChEMBL document CHEMBL3425488, “Novel histone deacetylase inhibitors induce growth arrest, apoptosis, and differentiation in sarcoma cancer stem cells” (J Med Chem, 2015)
Active and inactive are the calls of the source. The calls are words filed in the database; no cut-off is given here.

Legend:
Histone deacetylase 2 = Histone deacetylase 2 (Homo sapiens, UniProt Q92769); test: Inhibition of recombinant HDAC2 (unknown origin) by homogeneous fluorescence release assay
Histone deacetylase 3 = Histone deacetylase 3 (Homo sapiens, UniProt O15379); test: Inhibition of recombinant HDAC3 (unknown origin) by homogeneous fluorescence release assay
Histone deacetylase 5 = Histone deacetylase 5 (Homo sapiens, UniProt Q9UQL6); test: Inhibition of recombinant HDAC5 (unknown origin) by homogeneous fluorescence release assay
In short: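 Recombinant HDAC isoform panel (HDAC1−11), tested in 10-dose IC50 mode with 3-fold serial dilution starting from 50 μM solutions.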

[1] = target: T1, Polyamine deacetylase HDAC10 (Homo sapiens, UniProt Q969S8); test: Inhibition of recombinant HDAC10 (unknown origin) by homogeneous fluorescence release assay
T1 sequence (Q969S8 whole entry): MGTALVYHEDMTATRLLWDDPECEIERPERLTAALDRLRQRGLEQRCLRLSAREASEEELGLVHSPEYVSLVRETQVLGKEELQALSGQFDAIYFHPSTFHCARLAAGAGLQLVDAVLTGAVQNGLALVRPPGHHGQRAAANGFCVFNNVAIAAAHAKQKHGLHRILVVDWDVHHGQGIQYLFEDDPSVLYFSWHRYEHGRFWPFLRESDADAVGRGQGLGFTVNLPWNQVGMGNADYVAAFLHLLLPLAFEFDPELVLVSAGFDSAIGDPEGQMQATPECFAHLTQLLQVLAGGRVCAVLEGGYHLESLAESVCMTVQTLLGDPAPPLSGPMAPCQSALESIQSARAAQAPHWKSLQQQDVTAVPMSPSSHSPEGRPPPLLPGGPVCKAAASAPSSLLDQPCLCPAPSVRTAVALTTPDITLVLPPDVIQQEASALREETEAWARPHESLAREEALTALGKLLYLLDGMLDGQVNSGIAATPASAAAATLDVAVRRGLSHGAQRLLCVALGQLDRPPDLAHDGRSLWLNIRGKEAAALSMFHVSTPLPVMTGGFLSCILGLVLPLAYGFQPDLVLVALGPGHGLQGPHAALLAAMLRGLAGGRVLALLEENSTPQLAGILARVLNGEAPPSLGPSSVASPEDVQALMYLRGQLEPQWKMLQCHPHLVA

HOS = test: Antiproliferative activity against HOS cells after 24 to 72 hrs by […] dye exclusion assay; type: functional, cell-based; conditions: Homo sapiens
In short: (§1)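 Sarcosphere-derived CSCs, dissociated to single cells, plated at 50000/well in complete IMDM for adhesion. After 24 h, exposed to 0.5, 1 and 2 μM. Viable cells counted by dye exclusion at 24, 48 and 72 h. Growth inhibition is expressed relative to DMSO-treated controls. Three experiments in duplicate.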

MG-63 [2] = test: Antiproliferative activity against human MG63 cells after 24 to 72 hrs by […] dye exclusion assay; type: functional, cell-based; in short: as §1
A204 = test: Antiproliferative activity against human A204 cells after 24 to 72 hrs by […] dye exclusion assay; type: functional, cell-based; in short: as §1
SK-ES1 = test: Antiproliferative activity against human SK-ES-1 cells after 24 to 72 hrs by […] dye exclusion assay; type: functional, cell-based; in short: as §1
[3] = target: T2, Protein deacetylase HDAC6 (Homo sapiens) (UniProt Q9UBN7); test: Inhibition of HDAC6 in human MG63 cells assessed as upregulation of acetyl-tubulin level at 0.5 to 2 uM after 24 hrs by Western blot analysis relative to control; type: cell-based; conditions: MG-63
T2 sequence (whole entry): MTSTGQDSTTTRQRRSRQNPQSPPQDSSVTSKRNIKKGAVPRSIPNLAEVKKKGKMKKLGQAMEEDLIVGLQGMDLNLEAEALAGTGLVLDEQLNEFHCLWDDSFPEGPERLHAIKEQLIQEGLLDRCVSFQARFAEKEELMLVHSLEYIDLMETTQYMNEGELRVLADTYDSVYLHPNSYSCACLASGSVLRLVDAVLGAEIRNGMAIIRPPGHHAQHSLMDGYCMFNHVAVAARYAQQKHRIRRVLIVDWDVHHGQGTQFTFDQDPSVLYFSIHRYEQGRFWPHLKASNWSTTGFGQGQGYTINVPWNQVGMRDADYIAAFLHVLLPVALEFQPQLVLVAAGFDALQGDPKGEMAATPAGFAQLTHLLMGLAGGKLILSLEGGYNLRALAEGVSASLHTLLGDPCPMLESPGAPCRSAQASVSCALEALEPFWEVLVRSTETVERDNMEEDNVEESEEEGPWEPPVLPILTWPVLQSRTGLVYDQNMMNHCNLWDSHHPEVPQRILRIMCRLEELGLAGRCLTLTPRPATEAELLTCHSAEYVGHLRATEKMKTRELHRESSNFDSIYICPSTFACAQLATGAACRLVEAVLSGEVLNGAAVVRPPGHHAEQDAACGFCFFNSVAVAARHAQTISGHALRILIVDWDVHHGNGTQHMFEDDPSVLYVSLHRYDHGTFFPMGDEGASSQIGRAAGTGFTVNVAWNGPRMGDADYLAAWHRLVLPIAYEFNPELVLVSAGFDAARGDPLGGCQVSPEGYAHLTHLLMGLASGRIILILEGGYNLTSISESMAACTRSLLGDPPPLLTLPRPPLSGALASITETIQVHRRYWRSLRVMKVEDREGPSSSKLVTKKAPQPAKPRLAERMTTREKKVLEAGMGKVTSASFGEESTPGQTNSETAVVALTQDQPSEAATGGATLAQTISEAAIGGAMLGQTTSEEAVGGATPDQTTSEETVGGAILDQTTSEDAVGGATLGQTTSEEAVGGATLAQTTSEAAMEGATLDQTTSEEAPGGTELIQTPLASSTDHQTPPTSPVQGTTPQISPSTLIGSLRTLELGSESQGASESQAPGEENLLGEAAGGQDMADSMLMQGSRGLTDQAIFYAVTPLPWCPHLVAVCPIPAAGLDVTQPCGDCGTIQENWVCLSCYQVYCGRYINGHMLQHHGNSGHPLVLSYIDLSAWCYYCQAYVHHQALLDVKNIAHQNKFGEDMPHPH
In short: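 MG-63 sarcosphere-derived CSCs treated 24 h with 0.5 and 2 μM. Acetyl-tubulin measured by Western blot with densitometry normalized to TBP and expressed as index versus negative control.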

MG-63 [4] = test: Induction of apoptosis in human MG63 cells assessed as formation of apoptotic bodies after 48 hrs by Hoechst 33258 staining-based fluorescence microscopic analysis; type: functional, cell-based
In short: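 Dissociated sarcospheres seeded on glass coverslips in complete IMDM and exposed to 0.5, 1 and 2 μM for 48 h; untreated cells as negative control. Fixed in methanol/acetic acid (3:1), then stained with 2.25 μg/mL Hoechst 33258 for 10 min at rt in the dark. Apoptotic-body nuclei counted over at least five fields (20× objective) and reported as percentage of cells.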

MG-63 [5] = test: Induction of apoptosis in human MG63 cells at 0.5 to 2 uM after 48 hrs by Alexa Fluor 488 Annexin V/propidium iodide staining-based flow cytometric analysis; type: functional, cell-based
[6] = target: Histone deacetylase (Homo sapiens) (UniProt Q13547+O15379+Q9UBN7+Q92769+Q9UQL6+Q8WUI4+Q9BY41+Q96DB2+P56524+Q9UKV0+Q969S8); conditions: MG-63, 0.5 to 2 uM

Histone deacetylase 5, sequence (Q9UQL6 whole entry, canonical isoform): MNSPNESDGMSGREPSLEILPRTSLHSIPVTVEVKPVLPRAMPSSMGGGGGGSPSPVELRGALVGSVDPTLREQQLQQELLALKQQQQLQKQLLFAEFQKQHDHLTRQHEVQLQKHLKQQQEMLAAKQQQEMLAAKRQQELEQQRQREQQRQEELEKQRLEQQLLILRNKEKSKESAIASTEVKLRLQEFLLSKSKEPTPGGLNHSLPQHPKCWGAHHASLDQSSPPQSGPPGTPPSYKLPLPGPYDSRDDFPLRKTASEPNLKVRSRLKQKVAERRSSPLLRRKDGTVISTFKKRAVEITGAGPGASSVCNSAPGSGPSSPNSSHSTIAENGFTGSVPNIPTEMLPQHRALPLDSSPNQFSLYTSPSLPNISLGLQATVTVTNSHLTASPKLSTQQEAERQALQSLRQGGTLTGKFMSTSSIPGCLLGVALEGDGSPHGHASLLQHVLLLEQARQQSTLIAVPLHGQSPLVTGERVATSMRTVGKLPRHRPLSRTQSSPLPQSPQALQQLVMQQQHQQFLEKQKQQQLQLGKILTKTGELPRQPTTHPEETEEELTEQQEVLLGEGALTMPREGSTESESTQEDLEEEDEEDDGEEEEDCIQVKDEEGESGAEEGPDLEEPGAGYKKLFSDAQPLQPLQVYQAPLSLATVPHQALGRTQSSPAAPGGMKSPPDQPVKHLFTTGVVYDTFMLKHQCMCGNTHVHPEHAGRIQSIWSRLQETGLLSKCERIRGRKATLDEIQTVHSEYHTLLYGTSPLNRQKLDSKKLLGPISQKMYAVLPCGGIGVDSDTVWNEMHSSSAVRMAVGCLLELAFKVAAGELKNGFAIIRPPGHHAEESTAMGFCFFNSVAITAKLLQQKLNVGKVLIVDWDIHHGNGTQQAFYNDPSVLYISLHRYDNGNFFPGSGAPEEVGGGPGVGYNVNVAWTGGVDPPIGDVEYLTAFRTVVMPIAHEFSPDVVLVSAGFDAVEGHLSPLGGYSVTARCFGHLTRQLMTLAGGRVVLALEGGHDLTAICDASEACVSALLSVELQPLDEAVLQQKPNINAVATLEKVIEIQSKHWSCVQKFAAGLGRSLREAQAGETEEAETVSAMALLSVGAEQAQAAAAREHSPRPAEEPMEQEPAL
Histone deacetylase 3, sequence (O15379 whole entry): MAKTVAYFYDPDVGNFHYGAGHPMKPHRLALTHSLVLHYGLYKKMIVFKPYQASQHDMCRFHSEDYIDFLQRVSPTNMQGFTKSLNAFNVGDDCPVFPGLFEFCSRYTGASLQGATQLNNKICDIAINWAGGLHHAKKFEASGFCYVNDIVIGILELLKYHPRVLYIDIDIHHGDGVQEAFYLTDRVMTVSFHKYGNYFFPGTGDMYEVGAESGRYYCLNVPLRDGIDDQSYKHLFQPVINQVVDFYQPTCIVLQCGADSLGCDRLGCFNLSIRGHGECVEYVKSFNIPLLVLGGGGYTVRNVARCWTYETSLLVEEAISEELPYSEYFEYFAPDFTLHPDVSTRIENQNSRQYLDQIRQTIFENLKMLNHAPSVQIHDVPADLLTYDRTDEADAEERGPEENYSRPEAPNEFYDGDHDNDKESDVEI
Histone deacetylase 2, sequence (Q92769 whole entry): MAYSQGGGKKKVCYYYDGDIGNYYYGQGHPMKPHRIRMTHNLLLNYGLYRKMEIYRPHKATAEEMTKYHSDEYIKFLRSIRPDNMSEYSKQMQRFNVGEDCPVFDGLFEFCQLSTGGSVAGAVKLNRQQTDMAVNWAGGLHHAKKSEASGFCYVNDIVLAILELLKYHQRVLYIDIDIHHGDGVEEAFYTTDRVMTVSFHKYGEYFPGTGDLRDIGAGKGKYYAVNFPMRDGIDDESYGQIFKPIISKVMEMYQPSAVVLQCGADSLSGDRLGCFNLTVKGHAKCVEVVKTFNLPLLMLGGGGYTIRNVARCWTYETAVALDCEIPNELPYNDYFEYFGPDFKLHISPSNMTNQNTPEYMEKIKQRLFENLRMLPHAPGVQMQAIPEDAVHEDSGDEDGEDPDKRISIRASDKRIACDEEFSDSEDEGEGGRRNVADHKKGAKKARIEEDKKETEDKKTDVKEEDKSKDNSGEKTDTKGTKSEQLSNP

Structure (SMILES)	IC50 (Histone deacetylase 2)	IC50 (Histone deacetylase 3)	IC50 (Histone deacetylase 5)	IC50 [1]	Activity (HOS)	Activity (MG-63 [2])	Activity (A204)	Activity (SK-ES1)	inhibition [3]	Activity (MG-63 [4])	Activity (MG-63 [5])	inhibition [6]
O=C(/C=C/c1ccc(NC(=O)C(Cc2ccccc2)c2ccccc2)cn1)NO (stereo not given)	1770 nM	80 nM	9370 nM	1800 nM	Dose-dependent effect	Dose-dependent effect	Dose-dependent effect	Dose-dependent effect	Active	Dose-dependent effect	Active	
O=C(CCCCSc1nc(-c2ccc(-c3ccccc3)cc2)cc(=O)[nH]1)NO			> 50000 nM		Dose-dependent effect	Dose-dependent effect	Dose-dependent effect	Dose-dependent effect	Active	Dose-dependent effect	Active	Active
